This note sets out measurements from PubChem BioAssay AID809 (SRMLSC, 2007).

Activity calls are given as the source filed them.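 Rule for the calls: active = EC50 for reversing nicotinamide-shortened yeast lifespan at or below a set limit; inactive = EC50 above that limit.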

The assay concerns S. cerevisiae DeaD BB579, nicotinamide rescue growth, OD615 48 h. Kind of assay: BB579 yeast growth restoration under nicotinamide – S. cerevisiae, yeast lifespan extension project, dose response (AID 809). Summed up:
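System – S. cerevisiae DeaD strain BB579 · Buffer or medium – CSMM-D glucose restrictive medium · Times – culture pre-incubation 4 h, then compound exposure 48 h, both 30 °C · Signal – OD615 absorbance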
In the case of `CCc1oc2ccccc2c1C(=O)CCN1CCCCC1`, the EC50 (usually the concentration needed to bring the measured effect to its halfway point) is 8.21 µM.
The value for `CC(C)Cn1c(=O)c(C(=O)Nc2cnccn2)c(O)c2ccccc21` was 9.1 µM; that for `C=CCN(CC=C)S(=O)(=O)c1ccc2nc(NC(=O)C(C)C)sc2c1` was > 10 µM (inactive); that for `CCOC(=O)c1[nH]nc(C(=O)c2ccc(Br)cc2)c1O` was 5.89 µM.
As to `N#C/C(=C\c1ccccc1)C(=O)N(c1ccccn1)C1CCCCC1`, the EC50 is 6.66 µM.
For `CCCCC(=O)Nc1ccc(C(=O)NNC(=S)NC(=O)c2cccs2)cc1`, the EC50 is 8.39 µM.
In the case of `CCOc1ccc(/C=C/C(=O)c2c(O)c3ccccc3oc2=O)cc1` it was > 10 µM (inactive).
In the case of `CC(C)c1noc2ncc(C(=O)c3cc(Cl)cc(Cl)c3O)cc12` it was > 10 µM (inactive).
In the case of `Cc1ccsc1C(=O)Nc1nnc(-c2ccco2)o1` it was 9.27 µM; in that of `CCCNC(=O)CCC(NS(=O)(=O)c1ccc(C)cc1)C(=O)NCCC` (stereo not drawn), > 10 µM (inactive).
In the case of `Cc1ccnc(SCc2cc(=O)c(OC(=O)c3ccco3)co2)n1`, the EC50 was 8.45 µM.
In the case of `COC(=O)c1cc(=O)n(-c2ccccc2)c(=Nc2ccccc2)s1` it was > 10 µM (inactive).
The value for `CCOc1ccc2nc(NCCNC(=O)Nc3ccccc3)c(C#N)cc2c1` was > 10 µM (inactive); that for `CCOC(=O)c1ccc2c(c1)n(CCO)c(C)[n+]2CC` was > 10 µM (inactive); that for `CCc1nc(SCC(=O)c2ccc3c(c2)OCCO3)c2ccccc2n1` was > 10 µM (inactive).
In the case of `O=C(Nc1ccc(S(=O)(=O)N2CCc3ccccc3C2)cc1)c1ccccc1` it was > 10 µM (inactive); in that of `COc1ccc(O)c(C(=O)c2cc(C#N)c(=O)n(CC3CCCO3)c2)c1` (stereo not drawn), 8.21 µM; in that of `CCCCCC1CC1C(=O)N/N=C/c1ccc(N(C)C)cc1` (stereo not drawn), > 10 µM (inactive).
With `Cc1ccc(C)c(N2CCN(S(=O)(=O)c3c(C)noc3/C=C/N(C)C)CC2)c1`, the EC50 is > 10 µM (inactive).
Consider `CCn1c(/N=C/c2ccccc2NS(=O)(=O)c2ccc(C)cc2)nc2ccccc21`, for which the EC50 was 3.3 µM.
The value for `C/C=C/Cn1c(N2CCCCCC2)nc2c1c(=O)[nH]c(=O)n2C` was > 10 µM (inactive).
The value for `Cc1ccc2nc(-c3ccc(NC(=O)CSc4ccccc4)cc3)[nH]c2c1` was > 10 µM (inactive); that for `COc1cccc(C(=O)Oc2cc(N)n(S(=O)(=O)c3ccc(C)cc3)n2)c1OC` was 9.26 µM.
The value for `Cc1ccc2[nH]c3c(c2c1)CC/C(=C/c1ccccc1)C3=O` was > 10 µM (inactive).
Turning to `C=C(C)CN(CC)C(=O)COc1ccc(S(=O)(=O)Nc2ccc(OC)cc2)cc1`, the EC50 is > 10 µM (inactive).
In the case of `CCOC(=O)Cc1csc(NC(=O)c2c(O)c3ccccc3n(CC(C)C)c2=O)n1`, the EC50 is 9.63 µM.
The value for `CCC(C)OC(=O)C1C(c2ccccc2)C(C(=O)O)C1c1ccccc1` (stereo not drawn) was 8.26 µM; that for `Nc1cccc2c1C(=O)N(C(=O)c1ccc(Cl)c(S(=O)(=O)N3CCCCCC3)c1)C2=O` was 7.66 µM; that for `O=c1c(-c2ccc(Cl)cc2)[n+]([O-])c2ccccc2n1OCc1ccccn1` was > 10 µM (inactive).
Regarding `CC(=O)c1c(O)cc2n(c1=O)-c1ccc(Cl)cc1C2(C)C`, the EC50 was 7.34 µM.
In the case of `CCCc1cc(=O)oc2cc(C)c(CN3CCCC3)c(O)c12` it was 6.15 µM; in that of `CCn1c(=O)c2ccccc2n2c(SCC(=O)N3CCCc4ccccc43)nnc12`, > 10 µM (inactive); in that of `O=C1C(Cl)=C(Nc2ccccc2O)C(=O)N1CCc1ccccc1`, > 10 µM (inactive).
In the case of `Cc1cccc(NC(=O)c2c(O)c3cccc4c3n(c2=O)CCC4)n1` it was 6.87 µM; in that of `CS(=O)(=O)c1nc(-c2cccs2)cc(C(F)(F)F)n1`, 3.91 µM; in that of `COc1ccc(CN2C(=O)/C(=C/c3ccncc3)SC2=S)cc1`, 6.07 µM.
In the case of `Cc1cccc(OC(=O)n2c(=S)oc3cc(Cl)ccc32)c1` it was 5.42 µM; in that of `CCc1[nH]nc2c1C(c1ccc(Br)s1)C(C#N)=C(N)O2` (stereo not drawn), 9.31 µM.
Turning to `COn1c(SC2CCCCC2)nc2ccccc2c1=O`, the EC50 was 1.14 µM.
In the case of `CCOC(=O)CS(=O)(=O)c1nc(-c2ccc(F)cc2)cc(C(F)(F)F)n1` it was 5.71 µM; in that of `CC(C)C(OC(=O)CN1C(=O)COc2ccccc21)C(=O)NC1CCCC1` (stereo not drawn), > 10 µM (inactive).
On to `C=C(C(=O)c1ccccc1)C(C)C(=C)C(=O)c1ccccc1`, for which the EC50 was 4.62 µM.
In the case of `O=Cc1ccccc1OS(=O)(=O)c1ccccc1` it was 9.56 µM; in that of `CCCC(=O)Nc1ccccc1Sc1ncnc2scc(-c3ccccc3)c12`, > 10 µM (inactive); in that of `Cc1ccc(C(=O)C2C(=O)c3ccccc3C2=O)cc1`, 3.68 µM.
Regarding `CC(C)=C1C(=O)NN(c2ccc(C)c(Cl)c2)C1=O`, the EC50 is 9.85 µM.
The value for `CCOC(=O)CCS(=O)(=O)c1nc(-c2ccccc2)cc(C(F)(F)F)n1` was 1.13 µM; that for `O=c1cc(O)c2c(=O)n(-c3ccccc3)c3c(c2o1)CCCCCC3` was > 10 µM (inactive); that for `CCOc1ccc(C(=O)C(CN2CCOCC2)c2ccccc2)cc1` (stereo not drawn) was 7.92 µM.
The value for `O=[N+]([O-])c1cc2oc3c(c2c(C=NCc2ccccc2)c1O)CCCC3` was 2.55 µM; that for `CCCC[n+]1c(-c2ccc(Cl)cc2Cl)csc1Nc1ccccc1` was > 10 µM (inactive).
For the molecule `O=C(NCc1ccc(Cl)cc1)c1ccccc1CCc1ccccc1`, the EC50 is 7.94 µM.
The value for `COc1ccc2c3c(cccc13)C(=O)N(O)C2=O` was 2.08 µM; that for `N=c1c2c(-c3ccccc3)c(-c3ccccc3)n(Cc3ccco3)c2ncn1CCCn1ccnc1` was 9.85 µM; that for `CC1(C)CC(=O)C2=C(C1)OC1=C(C(=O)CC(C)(C)C1)C2c1ccc(O)cc1O` was > 10 µM (inactive).
The value for `COc1ccc(NC(=O)/C(Cl)=C(/Cl)S(=O)Cc2ccc(C)cc2)cn1` (stereo not drawn) was > 10 µM (inactive).
The value for `Cc1[nH]n(-c2ccccc2)c(=O)c1N=Nc1nccs1` was 6 µM; that for `COC(=O)/C(=C/c1cn(C)c2ccccc12)[N+](=O)[O-]` was 2.24 µM; that for `O=C1c2ccccc2C(Nc2ccc3c(c2)OCCO3)N1c1ccccn1` (stereo not drawn) was > 10 µM (inactive).
Consider `C=CS(=O)(=O)c1ccc(Oc2ccc(S(=O)(=O)C=C)cc2)cc1`, for which the EC50 is 7.12 µM.
As for `O=CN(/C=C1\Sc2ccccc2C1=O)Cc1ccccc1`, the EC50 was 5.73 µM.
Consider `COc1ccc(C(=O)C(CN2CCOCC2)c2ccccc2)cc1` (stereo not drawn), for which the EC50 is 7.11 µM.
Consider `COC(=O)C1=C(C(=O)OC)SC(=C2C(=S)C(C)(C)N(C(=O)C(C)C)c3ccccc32)S1`, for which the EC50 is > 10 µM (inactive).
The value for `O=C(NCCc1ccccn1)C(F)(F)C(F)(F)C(F)(F)C(F)(F)C(F)(F)C(F)(F)C(F)(F)C(F)F` was > 10 µM (inactive); that for `CN(C)C1(c2nnnn2CCOC(=O)Nc2ccc(Cl)cc2)CCCCC1` was > 10 µM (inactive); that for `CCCCSc1[nH]c(=O)c(C(=O)OCC)cc1C#N` was 6.45 µM.
The value for `C/C(=N\NC(=O)c1ccccc1O)c1c(O)cc(C)oc1=O` was 2.9 µM; that for `O=C(NCc1cccnc1)c1ccc(S(=O)(=O)N2CCCCC2)cc1` was > 10 µM (inactive); that for `O=c1c(Cl)c(NCCCO)cnn1-c1nc2ccccc2[nH]1` was 7.65 µM.
In the case of `CN(c1ccccc1)c1nc2ccsc2c(=O)s1` it was > 10 µM (inactive); in that of `COc1ccc(OC)c(NC(=S)N2CCN(C/C=C/c3ccccc3)CC2)c1`, > 10 µM (inactive); in that of `CC(=O)c1c(C)[nH]c(C(=O)OC2CCCCC2=O)c1C` (stereo not drawn), > 10 µM (inactive).
`CCc1cc2c(=O)c(Oc3ccccc3)c(C)oc2cc1O`: the EC50 is > 10 µM (inactive).
In the case of `Cc1ccc(S(=O)(=O)Nc2ccccc2/C=N/c2nc3ccccc3n2C(C)C)cc1` it was > 10 µM (inactive); in that of `COc1ccc(-c2noc(CSc3nnc(-c4ccncc4)n3-c3ccc(F)cc3)n2)cc1OC`, > 10 µM (inactive); in that of `Cc1cc(C)n(-c2ccc(OCC(=O)O)nn2)n1`, > 10 µM (inactive).
The value for `C/C(=N\NC(=O)c1ccccc1O)C1C(=O)c2ccccc2C1=O` was below 0.078 µM; that for `CC(C)n1c(-c2ccccc2F)n[nH]c1=S` was > 10 µM (inactive).
The value for `Cc1cc(C)c(NC(=O)/C(=C/c2ccccc2)c2ccccc2)c(C)c1` was > 10 µM (inactive).
As to `COc1ccc2c(=O)c3c(=O)n(Cc4ccco4)c(-c4ccco4)nc3oc2c1`, the EC50 is 9.69 µM.
In the case of `CCCCCn1c(=O)c(C(=O)NCc2ccccn2)c(O)c2ccccc21` it was > 10 µM (inactive); in that of `Cc1ccccc1NC(=O)c1ccccc1`, > 10 µM (inactive).
The value for `Cn1nnnc1SCCNCC#Cc1ccccc1` was > 10 µM (inactive).
In the case of `O=C(COc1ccc2ccccc2c1)Nc1cccc(C(=O)Nc2ccccc2C(=O)O)c1` it was 8.35 µM.
Regarding `CS(=O)(=O)c1nc(-c2ccco2)cc(C(F)(F)F)n1`, the half-maximal effective concentration (EC50) was 4.01 µM.
Consider `CCN(CC)Cc1c(O)c(Cl)cc2c(C)c(C)c(=O)oc12`, for which the EC50 is > 10 µM (inactive).
In the case of `Cc1cc(C)cc(CC2CC(=O)N(c3ccc(Cl)cn3)C2=O)c1` (stereo not drawn) it was > 10 µM (inactive); in that of `Cc1cc(N=Cc2c(O)ccc3ccccc23)no1`, 5.54 µM.
The value for `CC1CCCN(c2nc3ccccc3nc2C(C#N)C(=O)OC2CCCCC2)C1` (stereo not drawn) was > 10 µM (inactive); that for `Cc1ccccc1Oc1cc(-n2ncc(Cl)c(Cl)c2=O)ncn1` was > 10 µM (inactive).
`C=CCn1c(O)c(C(CC)=NCCN2CCOCC2)c(=O)[nH]c1=O`: the EC50 is > 10 µM (inactive).
In the case of `CCOC(=O)c1cnc(-c2ccccc2)nc1Oc1ccc(Cl)cc1` it was > 10 µM (inactive); in that of `Cc1cc(C2C(C#N)=C(N)Oc3n[nH]c(C)c32)c(C)s1` (stereo not drawn), > 10 µM (inactive).
